Assay results: ChEMBL document CHEMBL1255294, “Genetic and biochemical characterization of OXA-63, a new class D beta-lactamase from Brachyspira pilosicoli BM4442” (Antimicrob Agents Chemother, 2008); call rule not given here
In brackets after ≈: the same amount, converted by molar mass.

T1: Class D beta-lactamase (Brachyspira pilosicoli) (UniProt Q50H31)
T1 sequence (whole entry): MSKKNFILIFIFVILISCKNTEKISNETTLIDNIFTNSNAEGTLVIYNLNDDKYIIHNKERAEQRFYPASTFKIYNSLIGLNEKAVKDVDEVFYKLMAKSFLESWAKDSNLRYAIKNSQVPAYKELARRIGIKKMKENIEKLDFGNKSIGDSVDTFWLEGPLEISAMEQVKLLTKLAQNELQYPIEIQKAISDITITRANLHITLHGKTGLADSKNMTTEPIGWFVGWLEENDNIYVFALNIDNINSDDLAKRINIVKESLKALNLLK

T2: Class D beta-lactamase (Brachyspira pilosicoli, UniProt Q50H31)
T2 sequence (Q50H31 whole entry): T1 sequence (whole entry)

B1: Class D beta-lactamase (Brachyspira pilosicoli), Q50H31 (protein)
chain: T1 sequence (whole entry)

Tests used:
[1] = Activity of beta-lactamase FUS1 assessed as compound hydrolysis by spectrophotometry
[2] = Activity of beta-lactamase FUS1 assessed as compound hydrolysis by spectrophotometry relative to benzyl-penicillin; parameters: scale not given: the % may be the effect or the level left
[3] = Ratio of Kcat to Km for beta-lactamase FUS1 assessed as compound hydrolysis by spectrophotometry
[4] = molecular target: T1, Class D beta-lactamase (Brachyspira pilosicoli); assay: Activity of Brachyspira pilosicoli beta-lactamase OXA-63 expressed in Escherichia coli BL21 (DE3) assessed as compound hydrolysis by spectrophotometry relative to oxacillin; parameters: scale not given: the % may be the effect or the level left
Brachyspira pilosicoli [5] = assay: Antimicrobial activity against Brachyspira pilosicoli 80.10 without producing beta-lactamase OXA-63 by disc diffusion method; assay type: functional
Procedure, shortened: (§1)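 Disk diffusion was done on Mueller-Hinton agar supplemented with 5% sheep blood, following Comité de l'Antibiogramme de la Société Française de Microbiologie standards. Plates were incubated in an anaerobic jar at 37°C for 3 days.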

Escherichia coli [6] = assay: Antimicrobial activity against Escherichia coli JM83 without producing beta-lactamase OXA-63 after 3 days by Etest; assay type: functional
Brachyspira pilosicoli [7] = assay: Antimicrobial activity against beta-lactamase OXA-63 producing Brachyspira pilosicoli isolate BM4442 isolated from feces of patient with diarrhea by disc diffusion method; assay type: functional; procedure, shortened: as §1
Escherichia coli [8] = assay: Antimicrobial activity against Escherichia coli JM83 harboring beta-lactamase OXA-63 after 3 days by Etest; assay type: functional
Procedure, shortened: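 MICs for E. coli JM83 transformants were read by Etest on Mueller-Hinton agar. Transformants were selected on BHI agar with ampicillin 50 µg/ml and kanamycin 40 µg/ml.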

Class D beta-lactamase = molecular target: T2, Class D beta-lactamase; assay: Inhibition of Brachyspira pilosicoli beta-lactamase OXA-63 expressed in Escherichia coli BL21 (DE3) assessed as reduction in nitrocefin hydrolysis by spectrophotometry relative to oxacillin
Procedure, shortened: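 C-terminal His6-tagged OXA-63 was expressed in E. coli BL21(DE3)pLys with 0.5 mM IPTG for 4 h at 28°C and purified by nickel affinity. Enzyme (50 to 150 nM) was preincubated with inhibitor for 30 min at 25°C in 100 mM sodium phosphate, pH 7.0. 100 µM nitrocefin was then added, and initial hydrolysis rates were read spectrophotometrically. IC50 was the concentration halving the rate.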

[9] = substrate: CC1(C)S[C@@H]2[C@H](NC(=O)[C@H](N)c3ccccc3)C(=O)N2[C@H]1C(=O)O; assay: (§2) Ratio of Kcat to Km for Brachyspira pilosicoli beta-lactamase OXA-63 expressed in Escherichia coli BL21 (DE3) assessed as compound hydrolysis by spectrophotometry
[10] = substrate: CC1(C)S[C@@H]2[C@H](NC(=O)C(C(=O)O)c3ccccc3)C(=O)N2[C@H]1C(=O)O; assay: as §2
[11] = substrate: CC1(C)S[C@@H]2[C@H](NC(=O)Cc3ccccc3)C(=O)N2[C@H]1C(=O)O; assay: as §2
[12] = substrate: CCN1CCN(C(=O)N[C@@H](C(=O)N[C@@H]2C(=O)N3[C@@H]2SC(C)(C)[C@@H]3C(=O)O)c2ccccc2)C(=O)C1=O; assay: as §2
[13] = substrate: Cc1onc(-c2ccccc2)c1C(=O)N[C@@H]1C(=O)N2[C@@H]1SC(C)(C)[C@@H]2C(=O)O; assay: as §2
[14] = substrate: CO/N=C(\C(=O)N[C@@H]1C(=O)N2C(C(=O)O)=C(COC(N)=O)CS[C@H]12)c1ccco1; assay: (§3) Activity of Brachyspira pilosicoli beta-lactamase OXA-63 expressed in Escherichia coli BL21 (DE3) assessed as compound hydrolysis by spectrophotometry
[15] = substrate: CC1(C)S[C@@H]2[C@H](NC(=O)[C@H](N)c3ccccc3)C(=O)N2[C@H]1C(=O)O; assay: as §3
[16] = substrate: CC1(C)S[C@@H]2[C@H](NC(=O)C(C(=O)O)c3ccccc3)C(=O)N2[C@H]1C(=O)O; assay: as §3
[17] = substrate: CC1(C)S[C@@H]2[C@H](NC(=O)Cc3ccccc3)C(=O)N2[C@H]1C(=O)O; assay: as §3
[18] = substrate: CCN1CCN(C(=O)N[C@@H](C(=O)N[C@@H]2C(=O)N3[C@@H]2SC(C)(C)[C@@H]3C(=O)O)c2ccccc2)C(=O)C1=O; assay: as §3
[19] = substrate: Cc1onc(-c2ccccc2)c1C(=O)N[C@@H]1C(=O)N2[C@@H]1SC(C)(C)[C@@H]2C(=O)O; assay: as §3
[20] = substrate: CC(=O)OCC1=C(C(=O)O)N2C(=O)[C@@H](NC(=O)Cc3cccs3)[C@H]2SC1; assay: as §3

Molecule | Km [1] | kcat [1] | kcat/Km [3] | MIC (Brachyspira pilosicoli [5]) | MIC (Escherichia coli [6]) | MIC (Brachyspira pilosicoli [7]) | MIC (Escherichia coli [8]) | further results
CC(=O)OCC1=C(C(=O)O)N2C(=O)[C@@H](NC(=O)Cc3cccs3)[C@H]2SC1 | 47 µM | 4.1 s⁻¹ | 8.7 ×10⁵ /M/s | – | – | – | – | Activity [2]: 0.1%
CC1(C)S[C@@H]2[C@H](NC(=O)[C@H](N)c3ccccc3)C(=O)N2[C@H]1C(=O)O | 76 µM | 45 s⁻¹ | 5.7 ×10⁵ /M/s | – | – | – | – | Activity [2]: 0.7%; Activity [4]: 15%
CO/N=C(\C(=O)N[C@@H]1C(=O)N2C(C(=O)O)=C(COC(N)=O)CS[C@H]12)c1ccco1 | > 400 µM | > 1.8 s⁻¹ | 4.5 ×10⁵ /M/s | – | – | – | – | Activity [2]: 0.005%
CC1(C)S[C@@H]2[C@H](NC(=O)[C@H](N)c3ccc(O)cc3)C(=O)N2[C@H]1C(=O)O [AMOXICILLIN] | – | – | – | 0.047 µg/mL (≈ 0.129 µM) | 6 µg/mL (≈ 16.4 µM) | 1.5 µg/mL (≈ 4.1 µM) | 256 µg/mL (≈ 701 µM) | –
C[C@H]1[C@H](NC(=O)/C(=N\OC(C)(C)C(=O)O)c2csc(N)n2)C(=O)N1S(=O)(=O)O [AZTREONAM] | – | – | – | 1 µg/mL (≈ 2.3 µM) | 0.19 µg/mL (≈ 0.436 µM) | 1 µg/mL (≈ 2.3 µM) | 0.19 µg/mL (≈ 0.436 µM) | –
CO/N=C(\C(=O)N[C@@H]1C(=O)N2C(C(=O)O)=C(COC(C)=O)CS[C@H]12)c1csc(N)n1 [CEFOTAXIME] | – | – | – | < 0.016 µg/mL | 0.064 µg/mL (≈ 0.141 µM) | 0.032 µg/mL (≈ 0.0703 µM) | 0.064 µg/mL (≈ 0.141 µM) | –
CC(C)(O/N=C(\C(=O)N[C@@H]1C(=O)N2C(C(=O)[O-])=C(C[n+]3ccccc3)CS[C@H]12)c1csc(N)n1)C(=O)O [CEFTAZIDIME] | – | – | – | 4 µg/mL (≈ 7.32 µM) | 0.5 µg/mL (≈ 0.915 µM) | 4 µg/mL (≈ 7.32 µM) | 0.5 µg/mL (≈ 0.915 µM) | –
O=C(O)[C@H]1/C(=C/CO)O[C@@H]2CC(=O)N21 [CLAVULANIC ACID] | – | – | – | – | – | – | – | IC50 (Class D beta-lactamase): 2000 nM
C[C@@H](O)[C@H]1C(=O)N2C(C(=O)O)=C(SCCNC=N)C[C@H]12 [IMIPENEM ANHYDROUS] | – | – | – | < 4 µg/mL | < 4 µg/mL | < 4 µg/mL | 4 µg/mL (≈ 13.4 µM) | –
C[C@@H](O)[C@H]1C(=O)N2C(C(=O)O)=C(S[C@@H]3CN[C@H](C(=O)N(C)C)C3)[C@H](C)[C@H]12 [MEROPENEM] | – | – | – | 0.032 µg/mL (≈ 0.0834 µM) | 0.032 µg/mL (≈ 0.0834 µM) | 0.032 µg/mL (≈ 0.0834 µM) | 0.016 µg/mL (≈ 0.0417 µM) | –
Cc1onc(-c2ccccc2)c1C(=O)N[C@@H]1C(=O)N2[C@@H]1SC(C)(C)[C@@H]2C(=O)O [OXACILLIN] | 36 µM | 780 s⁻¹ | 2.1 ×10⁷ /M/s | 0.125 µg/mL (≈ 0.311 µM) | – | > 256 µg/mL | – | Activity [2]: 25%
CC1(C)S[C@@H]2[C@H](NC(=O)Cc3ccccc3)C(=O)N2[C@H]1C(=O)O [PENICILLIN G] | 10 µM | 830 s⁻¹ | 8.3 ×10⁷ /M/s | 0.023 µg/mL (≈ 0.0688 µM) | 24 µg/mL (≈ 71.8 µM) | 2 µg/mL (≈ 5.98 µM) | 256 µg/mL (≈ 766 µM) | Activity [4]: 25.5%
CCN1CCN(C(=O)N[C@@H](C(=O)N[C@@H]2C(=O)N3[C@@H]2SC(C)(C)[C@@H]3C(=O)O)c2ccccc2)C(=O)C1=O [PIPERACILLIN] | – | – | – | 0.016 µg/mL (≈ 0.0309 µM) | 1.5 µg/mL (≈ 2.9 µM) | 48 µg/mL (≈ 92.7 µM) | 96 µg/mL (≈ 185 µM) | Activity [4]: 6.5%
CC1(C)[C@H](C(=O)O)N2C(=O)C[C@H]2S1(=O)=O [SULBACTAM] | – | – | – | – | – | – | – | IC50 (Class D beta-lactamase): 12000 nM
C[C@]1(Cn2ccnn2)[C@H](C(=O)O)N2C(=O)C[C@H]2S1(=O)=O [TAZOBACTAM] | – | – | – | – | – | – | – | IC50 (Class D beta-lactamase): 160 nM
B1 | – | – | – | – | – | – | – | kcat/Km [9]: 1.5 ×10⁵ /M/s; kcat/Km [10]: 6.5 ×10⁴ /M/s; kcat/Km [11]: 2.5 ×10⁵ /M/s; kcat/Km [12]: 6.4 ×10⁴ /M/s; kcat/Km [13]: 9.8 ×10⁵ /M/s; kcat [14]: Not Active; Km [15]: 43 µM; kcat [15]: 6.6 s⁻¹; Km [16]: 17 µM; kcat [16]: 1.1 s⁻¹; Km [17]: 19 µM; kcat [17]: 4.9 s⁻¹; Km [18]: 33 µM; kcat [18]: 2.1 s⁻¹; Km [19]: 115 µM; kcat [19]: 113 s⁻¹; kcat [20]: Not Active
